Experiment [1] relates to Mus musculus. Kind of experiment: Induction of cytokine MIG secretion in C57BL/6 mouse at 0.25 mg/kg, sc. In kind it is functional, organism-based. Further details: dose 0.25 mg/kg. In a few lines: (§1)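 Female C57BL/6 mice, 6–8 weeks old (n=3), were injected sc with single compounds at 0.25 or 20 mg/kg. Serum was collected by retro-orbital bleed 2 h later and cytokines were measured by Luminex mouse 20-plex assay.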

The target of experiment [2] is T1, Toll-like receptor 9 (Mus musculus) (UniProt Q9EQU3).
T1 sequence (whole entry): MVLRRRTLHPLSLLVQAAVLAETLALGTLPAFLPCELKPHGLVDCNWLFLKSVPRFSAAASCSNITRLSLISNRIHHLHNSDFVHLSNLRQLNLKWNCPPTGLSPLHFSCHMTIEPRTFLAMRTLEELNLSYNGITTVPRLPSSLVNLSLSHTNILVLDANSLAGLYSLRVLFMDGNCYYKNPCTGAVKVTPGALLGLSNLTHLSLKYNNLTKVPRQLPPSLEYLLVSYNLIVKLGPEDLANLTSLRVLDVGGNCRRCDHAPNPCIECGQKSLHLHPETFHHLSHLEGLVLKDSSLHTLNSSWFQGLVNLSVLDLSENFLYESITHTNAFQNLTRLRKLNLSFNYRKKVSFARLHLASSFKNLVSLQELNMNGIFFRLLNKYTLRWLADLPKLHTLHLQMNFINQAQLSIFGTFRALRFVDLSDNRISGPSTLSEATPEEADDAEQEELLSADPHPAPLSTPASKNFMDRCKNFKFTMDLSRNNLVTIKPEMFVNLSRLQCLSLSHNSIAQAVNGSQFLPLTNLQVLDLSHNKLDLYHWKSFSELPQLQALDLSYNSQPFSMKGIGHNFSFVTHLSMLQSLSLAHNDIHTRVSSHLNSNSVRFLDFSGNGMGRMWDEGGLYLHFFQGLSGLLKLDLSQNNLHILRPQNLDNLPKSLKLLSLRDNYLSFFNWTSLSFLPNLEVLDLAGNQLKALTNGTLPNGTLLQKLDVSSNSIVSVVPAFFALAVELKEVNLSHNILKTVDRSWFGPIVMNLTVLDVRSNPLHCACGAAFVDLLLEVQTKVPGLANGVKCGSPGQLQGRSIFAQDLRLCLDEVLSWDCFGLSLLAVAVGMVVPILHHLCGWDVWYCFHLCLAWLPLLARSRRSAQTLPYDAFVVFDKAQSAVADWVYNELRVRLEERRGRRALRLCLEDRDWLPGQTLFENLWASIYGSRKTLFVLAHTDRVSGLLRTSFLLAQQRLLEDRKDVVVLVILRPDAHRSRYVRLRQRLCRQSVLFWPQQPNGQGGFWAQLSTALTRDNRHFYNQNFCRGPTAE
Kind of experiment: Agonist activity at mouse TLR9 expressed in HEK293 cells assessed as activation of NF-kappaB at 10 ug/mL by SEAP reporter gene assay. Type of experiment: functional, cell-based. In a few lines: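 HEK293 cells stably expressing mouse TLR9 were transiently transfected with a SEAP reporter for 6 h. Compounds were added at 10 µg/mL for 18 h. SEAP was read with Quanti-Blue substrate and expressed as fold change in NF-κB activity.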

Experiment [3] deals with Mus musculus. Kind of experiment: Induction of IP10 secretion in C57BL/6 mouse at 0.25 mg/kg, sc. Type of experiment: functional, organism-based. Further details: dose 0.25 mg/kg. The essentials: as §1
In experiment [4] the target is T1, Toll-like receptor 9 (Mus musculus). Kind of experiment: Agonist activity at TLR9 in mouse J774 cells assessed as of NF-kappaB activation. In kind it is functional, cell-based. In a few lines: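 Murine J774 macrophages grown in DMEM with 10% FBS and plated at 5×10^6 cells/well. Nuclear extracts taken 1 h after agonist addition. NF-κB detected by EMSA on native polyacrylamide gels with autoradiography.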

The subject of experiment [5] is Mus musculus. Kind of experiment: Induction of cytokine MCP1 secretion in C57BL/6 mouse at 0.25 mg/kg, sc. In kind it is functional, organism-based. Further details: dose 0.25 mg/kg. The essentials: as §1
For experiment [6], the system named is Mus musculus. Kind of experiment: Induction of cytokine KC secretion in C57BL/6 mouse at 0.25 mg/kg, sc. Further details: dose 0.25 mg/kg. Type of experiment: functional, organism-based. The essentials:
as §1

The subject of experiment [7] is Mus musculus. Put plainly: Induction of IL10 secretion in C57BL/6 mouse at 0.25 mg/kg, sc. Type of experiment: functional, organism-based. Further details: dose 0.25 mg/kg. In a few lines:
as §1

The subject of experiment [8] is Mus musculus. Kind of experiment: Induction of IL12 secretion in C57BL/6 mouse at 0.25 mg/kg, sc. Type of experiment: functional, organism-based. More on the design: dose 0.25 mg/kg. The essentials:
as §1

The test system of experiment [9] is Mus musculus. Put plainly: Induction of IL6 secretion in C57BL/6 mouse at 0.25 mg/kg, sc. Type of experiment: functional, organism-based. Further details: dose 0.25 mg/kg. In a few lines:
as §1

For experiment [10], the target named is T1, Toll-like receptor 9 (Mus musculus). Put plainly: Antagonist activity at mouse TLR9 expressed in HEK293 cells assessed as inhibition of 5'-CTATCTGTCGTTCTCTGT-3'-induced NF-kappaB activation by SEAP reporter gene assay. In kind it is functional, cell-based. The essentials:
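Mouse TLR9-HEK293 cells were transfected with a SEAP reporter for 6 h. They were then stimulated for 18 h with agonist (0.25 or 0.5 µg/mL) plus increasing antagonist concentrations or set agonist:antagonist ratios. Quanti-Blue read-out, reported as % NF-κB activity with agonist alone as 100%.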
In general terms: Reporter assays use an easily measured gene product as a stand-in for the process of interest.

The subject of another experiment is PBMC. Kind of experiment: Inhibition of 5'-TCTGTCRTTCT-X-TCTTRCTGTCT-5'-induced human PBMC proliferation treated 72 hrs before induction. Type of experiment: functional, cell-based.
The subject of experiment [11] is Mus musculus. Kind of experiment: Inhibition of 5'-TCTGACRTTCT-X-TCTTRCAGTCT-3'-induced IL12 production in C57BL/6 mouse at 10 mg/kg, sc. In kind it is functional, organism-based. More on the design: dose 10 mg/kg. In a few lines:
(§2)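 C57BL/6 mice received antagonist or control 10 mg/kg sc, either with TLR9 agonist 0.25 mg/kg sc or up to 48 h before it. Serum IL-12 was measured 2 h after agonist. Two or three independent experiments; mean ± SEM, Student's t test versus PBS.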

Experiment [12] deals with Mus musculus. Kind of experiment: Inhibition of 5'-TCTGACRTTCT-X-TCTTRCAGTCT-3'-induced IL12 production in C57BL/6 mouse pretreated before up to 48 hrs of induction at 10 mg/kg, sc. Type of experiment: functional, organism-based. More on the design: dose 10 mg/kg. The essentials: as §2

Calls of active or inactive are those of the source. The calls are words filed in the database; no cut-off is given here.

Take `Cc1cn([C@H]2C[C@H](OP(=O)(S)OC[C@H]3O[C@@H](n4ccc(N)nc4=O)C[C@@H]3OP(=O)(S)OC[C@H]3O[C@@H](n4cc(C)c(=O)[nH]c4=O)C[C@@H]3OP(=O)(S)OC[C@H]3O[C@@H](n4cnc5c(=O)[nH]c(N)nc54)C[C@@H]3OP(=O)(S)OC[C@H]3O[C@@H](n4cnc5c(N)ncnc54)C[C@@H]3OP(=O)(S)OC[C@H]3O[C@@H](n4ccc(N)nc4=O)C[C@@H]3OP(=O)(S)OC[C@H]3O[C@@H](n4ccc5c(N)ncnc54)C[C@@H]3OP(=O)(S)OC[C@H]3O[C@@H](n4cc(C)c(=O)[nH]c4=O)C[C@@H]3OP(=O)(S)OC[C@H]3O[C@@H](n4cc(C)c(=O)[nH]c4=O)C[C@@H]3OP(=O)(S)OC[C@H]3O[C@@H](n4ccc(N)nc4=O)C[C@@H]3OP(=O)(S)OC[C@H]3O[C@@H](n4cc(C)c(=O)[nH]c4=O)C[C@@H]3OP(=O)(S)OCC(O)COP(=O)(S)O[C@H]3C[C@H](n4cc(C)c(=O)[nH]c4=O)O[C@@H]3COP(=O)(S)O[C@H]3C[C@H](n4ccc(N)nc4=O)O[C@@H]3COP(=O)(S)O[C@H]3C[C@H](n4cc(C)c(=O)[nH]c4=O)O[C@@H]3COP(=O)(S)O[C@H]3C[C@H](n4cc(C)c(=O)[nH]c4=O)O[C@@H]3COP(=O)(S)O[C@H]3C[C@H](n4ccc5c(=O)[nH]c(N)nc54)O[C@@H]3COP(=O)(S)O[C@H]3C[C@H](n4ccc(N)nc4=O)O[C@@H]3COP(=O)(S)O[C@H]3C[C@H](n4cnc5c(N)ncnc54)O[C@@H]3COP(=O)(S)O[C@H]3C[C@H](n4cnc5c(=O)[nH]c(N)nc54)O[C@@H]3COP(=O)(S)O[C@H]3C[C@H](n4cc(C)c(=O)[nH]c4=O)O[C@@H]3COP(=O)(S)O[C@H]3C[C@H](n4ccc(N)nc4=O)O[C@@H]3COP(=O)(S)O[C@H]3C[C@H](n4cc(C)c(=O)[nH]c4=O)O[C@@H]3CO)[C@@H](CO)O2)c(=O)[nH]c1=O` (stereo not given in full): the result (with Mus musculus [1]; in experiment [2]; with Mus musculus [3]; in experiment [4]; with Mus musculus [5]; in the experiment on Mus musculus [6]) was Active. The result in the experiment on Mus musculus [7], in the experiment with Mus musculus [8] and in the experiment with Mus musculus [9] was Active.
In the case of `CO[C@@H]1[C@H](OP(=O)(S)OC[C@H]2O[C@@H](n3ccc(N)nc3=O)C[C@@H]2OP(=O)(S)OC[C@H]2O[C@@H](n3cnc4c(=O)[nH]c(N)nc43)C[C@@H]2OP(=O)(S)OC[C@H]2O[C@@H](n3cc(C)c(=O)[nH]c3=O)C[C@@H]2OP(=O)(S)OC[C@H]2O[C@@H](n3cc(C)c(=O)[nH]c3=O)C[C@@H]2OP(=O)(S)OC[C@H]2O[C@@H](n3ccc(N)nc3=O)C[C@@H]2OP(=O)(S)OC[C@H]2O[C@@H](n3cc(C)c(=O)[nH]c3=O)C[C@@H]2OP(=O)(S)OC[C@H]2O[C@@H](n3ccc(N)nc3=O)C[C@@H]2OP(=O)(S)OC[C@H]2O[C@@H](n3cc(C)c(=O)[nH]c3=O)C[C@@H]2OP(=O)(S)OC[C@H]2O[C@@H](n3cnc4c(=O)[nH]c(N)nc43)C[C@@H]2OP(=O)(S)OC[C@H]2O[C@@H](n3cc(C)c(=O)[nH]c3=O)C[C@@H]2O)[C@@H](COP(=O)(S)O[C@H]2[C@@H](OC)[C@H](n3cnc4c(=O)[nH]c(N)nc43)O[C@@H]2COP(=O)(S)O[C@H]2C[C@H](n3cc(C)c(=O)[nH]c3=O)O[C@@H]2COP(=O)(S)O[C@H]2C[C@H](n3ccc(N)nc3=O)O[C@@H]2COP(=O)(S)O[C@H]2C[C@H](n3cc(C)c(=O)[nH]c3=O)O[C@@H]2COP(=O)(S)O[C@H]2C[C@H](n3cnc4c(N)ncnc43)O[C@@H]2COP(=O)(S)O[C@H]2C[C@H](n3cc(C)c(=O)[nH]c3=O)O[C@@H]2COP(=O)(S)O[C@@H]2C[C@@H](n3ccc(N)nc3=O)O[C@H]2CO)O[C@H]1n1ccc(=O)[nH]c1=O` (stereo not given in full), in experiment [2], the outcome was inactive. In addition, the outcome (in [10]; in the experiment with PBMC) was Active.
Regarding `CO[C@@H]1[C@H](OP(=O)(S)OC[C@H]2O[C@@H](n3cnc4c(N)ncnc43)[C@H](OC)[C@@H]2OP(=O)(S)OC[C@H]2O[C@@H](n3ccc(N)nc3=O)C[C@@H]2OP(=O)(S)OC[C@H]2O[C@@H](n3ccc(N)nc3=O)C[C@@H]2OP(=O)(S)OC[C@H]2O[C@@H](n3cc(C)c(=O)[nH]c3=O)C[C@@H]2OP(=O)(S)OC[C@H]2O[C@@H](n3cc(C)c(=O)[nH]c3=O)C[C@@H]2OP(=O)(S)OC[C@H]2O[C@@H](n3ccc(N)nc3=O)C[C@@H]2OP(=O)(S)OC[C@H]2O[C@@H](n3cc(C)c(=O)[nH]c3=O)C[C@@H]2OP(=O)(S)OC[C@H]2O[C@@H](n3ccc(N)nc3=O)C[C@@H]2OP(=O)(S)OC[C@H]2O[C@@H](n3cc(C)c(=O)[nH]c3=O)C[C@@H]2OP(=O)(S)OC[C@H]2O[C@@H](n3cnc4c(=O)[nH]c(N)nc43)C[C@@H]2OP(=O)(S)OC[C@H]2O[C@@H](n3cc(C)c(=O)[nH]c3=O)C[C@@H]2O)[C@@H](COP(=O)(S)O[C@H]2C[C@H](n3cc(C)c(=O)[nH]c3=O)O[C@@H]2COP(=O)(S)O[C@H]2[C@@H](O)[C@H](n3ccc(N)nc3=O)O[C@@H]2COP(=O)(S)O[C@H]2C[C@H](n3cc(C)c(=O)[nH]c3=O)O[C@@H]2COP(=O)(S)O[C@H]2C[C@H](n3cnc4c(N)ncnc43)O[C@@H]2COP(=O)(S)O[C@H]2C[C@H](n3cc(C)c(=O)[nH]c3=O)O[C@@H]2COP(=O)(S)O[C@@H]2C[C@@H](n3ccc(N)nc3=O)O[C@H]2CO)O[C@H]1n1ccc(N)nc1=O` (stereo not given in full), the result (with Mus musculus [11]; in experiment [2]; with Mus musculus [12]) was inactive.

The record behind these values is ChEMBL document CHEMBL1140884, “Oligodeoxyribonucleotide-based antagonists for Toll-like receptors 7 and 9” (2009).
